DNMT1 inh: human DNMT1 methyltransferase inhibitors, primary screen, biochemical, molecular beacon, fluorescence, HinP1I cleavage, uHTS. DNA (cytosine-5)-methyltransferase 1 (Homo sapiens), P26358. 360,000 compounds, 0.83% hits. inhibition (reported as % activation of signal), % at 10 µM. AID 588458, 2011; in the data active means inhibition above about 50%
LMPTP inh: LMPTP phosphatase inhibitors, primary screen, biochemical, fluorescence intensity, uHTS. inhibition, % at 20 µM. 360,000 compounds, 0.22% hits. recombinant LMPTP-A, OMFP fluorogenic substrate. AID 651560, 2012;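 active means compounds that cut the enzyme signal by at least half of the control window in the single-dose screen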
Target sequence (P24666 whole entry, looked up): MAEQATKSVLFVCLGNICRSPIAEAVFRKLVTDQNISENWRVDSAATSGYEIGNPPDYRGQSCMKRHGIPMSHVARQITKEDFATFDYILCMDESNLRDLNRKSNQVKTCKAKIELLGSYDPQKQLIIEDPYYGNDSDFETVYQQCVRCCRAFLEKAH
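Assay system: LMPTP-A phosphatase enzyme | Input: 0.625 nM enzyme | Also added: Fluorogenic phosphatase substrate OMFP at 400 µM final | Compound dosing: One test concentration per compound, 20 µM, with 3% DMSO overall | Schedule: 50 min enzyme reaction at room temperature, protected from light | Signal: Fluorescence intensity | Benchmarks: no-enzyme and uninhibited controls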
SUMO1 PPI mod: modulators of SUMO1 protein-protein interactions, primary screen, biochemical, uHTS; inhibition, % at 20 µM; 360,000 compounds, 0.33% hits; SUMO1 binding to a labelled peptide, TR-FRET, 1 h; Small ubiquitin-related modifier 1 (Homo sapiens), P63165; in the data active means inhibition above about 37%
STEP block: STEP phosphatase inhibitors, primary screen, biochemical, fluorescence intensity, uHTS | recombinant STEP, OMFP fluorogenic substrate | inhibition, % at 20 µM | 360,000 compounds, 0.25% hits | AID 588621, 2011;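 active means inhibition at 20 µM, scaled per plate between control wells, above about 37%, limit read from the data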
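Assay system: isolated STEP enzyme / Timing: 20 min at room temperature, dark / Doses: 20 µM, 1% DMSO / Technique: fluorescence intensity, excitation 480 nm, emission 540 nm / Reagent: fluorogenic phosphatase substrate OMFP at 25 µM final / Measure: percent inhibition scaled to no-enzyme and uninhibited-enzyme controls, plate-pattern corrected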
Casp6 inh: human caspase-6 inhibitors, primary screen, biochemical, VEID-R110 fluorescence, single point, set 2; P55212; purified caspase-6, Z-VEID-R110 cleavage fluorescence; inhibition, % at 12.5 µM; 350,000 compounds, 0.53% hits;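 active means mean inhibition across replicates at least about 35%, with every replicate also reaching that limit, limit read from the data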
Target sequence (P55212 24-179 limits assumed): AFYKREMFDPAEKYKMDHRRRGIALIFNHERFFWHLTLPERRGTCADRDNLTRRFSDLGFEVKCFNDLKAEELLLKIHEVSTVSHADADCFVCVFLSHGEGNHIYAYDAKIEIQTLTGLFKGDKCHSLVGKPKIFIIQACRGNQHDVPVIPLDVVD
Target sequence (P55212 194-293 limits assumed): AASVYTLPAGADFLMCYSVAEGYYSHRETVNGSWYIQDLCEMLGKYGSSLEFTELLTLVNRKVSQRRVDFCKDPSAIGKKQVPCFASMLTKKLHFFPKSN
Scp1 inh: Scp-1 phosphatase inhibitors, primary screen, biochemical, colorimetric, uHTS | Carboxy-terminal domain RNA polymerase II polypeptide A small phosphatase 1 (Homo … | Recombinant Scp1, phosphopeptide, malachite green phosphate absorbance | inhibition, % at 20 µM | 340,000 compounds, 0.88% hits;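 active means inhibition above about 50% at 20 µM, limit read from the data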
Target sequence (Q9GZU7 76-261 limits assumed): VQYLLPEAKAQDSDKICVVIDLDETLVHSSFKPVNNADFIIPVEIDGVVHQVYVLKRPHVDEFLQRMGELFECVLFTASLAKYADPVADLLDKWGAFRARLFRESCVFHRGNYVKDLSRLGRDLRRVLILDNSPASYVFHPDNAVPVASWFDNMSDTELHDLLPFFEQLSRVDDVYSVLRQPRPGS
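Material – SCP-1 phosphatase catalytic domain, residues 76-261 · Buffer or medium – Acidic Tris acetate buffer with magnesium and detergent · Also added – Phospho 17-mer peptide substrate · Compound – single 20 µM dose, 1% DMSO · Times – 45 min room-temperature reaction, 5 min colour, 30 min stabiliser · Technique – Phosphate-binding colour reagent, absorbance read at 630 nm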
DNMT1 inh conf: DNMT1 methyltransferase inhibitor retest, confirmation, biochemical, molecular beacon, fluorescence, single concentration; shares compounds with DNMT1 inh; DNMT1 molecular beacon HinP1I cleavage; inhibition, % at 10 µM; 2,300 compounds, 8% hits; AID 602385, 2012;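 active means average inhibition of at least 30% in the single-concentration confirmation test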
DNMT1 interf: shows spectral interference in the DNMT1 beacon assay | DNMT1 molecular beacon spectral interference counterscreen, fluorescence 485/520 | activation (fluorescence interference), % at 10 µM | 2,300 compounds, 1% hits | shares compounds with DNMT1 inh;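 active means activation of at least 30% at 10 µM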;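 further: DNMT1 catalytic domain with a HinP1I cleavage step and a FAM/dabcyl DNA beacon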
A number is an active result; - = inactive; . = not tested or not shown. Shown are actives, neighbours in structure and some others; about 1.7% of the full set was active somewhere.

SMILES	DNMT1 inh	LMPTP inh	SUMO1 PPI mod	STEP block	Casp6 inh	Scp1 inh	DNMT1 inh conf	DNMT1 interf
Cc1cc(C)n(CCN(C)C(=O)c2cc(COc3c(F)cccc3F)on2)n1	51	-	-	-	-	-	-	-
COc1ccc(C)cc1C(=O)CCC(=O)NCCc1ccc(S(N)(=O)=O)cc1	-	-	-	-	-	-	.	.
CCOC(=O)/C=c1\s/c(=C\c2ccc(C#N)cc2)c(=O)n1CC(=O)NCc1ccco1	50	-	-	-	-	-	-	-
C/C(=N\NC(=O)c1ccc(Cl)cc1)c1ccc(Br)s1	-	-	-	-	.	-	.	.
CCCNC(=O)c1cc(C2CCCN(S(=O)(=O)c3cccc4cccnc34)C2)on1 (stereo not given)	-	-	-	-	-	.	.	.
Cc1ccc(C)n1/N=C1/NC(=O)CS1	90	-	-	-	.	-	-	-
O=S(=O)(NC[C@@H]1N[C@@H](CO)[C@@H]1c1ccccc1)c1ccccc1	.	.	.	.	-	.	.	.
Cc1ccc(OCc2ccoc2C(=O)O)cc1C	54	-	-	-	.	-	-	-
CC(C)Cc1nc(N2CCN(C(=O)c3ccco3)CC2)c(C#N)c2c1CCCC2	-	-	-	-	-	-	.	.
Cc1cc(C)c2c(N)c3ccccc3nc2n1	67.0	-	-	-	.	-	-	-
O=C(Nc1nnc(SCc2ccc(F)cc2)s1)C1CC(=O)N(c2ccc3c(c2)OCCO3)C1 (stereo not given)	-	-	-	-	.	-	.	.
O=C(Nc1nnc(-c2ccccc2)s1)c1ccc(F)cc1	72	-	-	-	-	-	-	-
N#Cc1ccc(-c2ccc([C@@H]3[C@@H](CO)N4C(=O)CN(C(=O)Cc5ccccc5)C[C@@H]34)cc2)cc1	.	.	.	.	-	.	.	.
CCc1ccc(CN(Cc2cccnc2)C(=O)/C=C/c2ccc(OC)cc2)cc1	57	-	-	-	98	-	-	-
O=C(c1cc2cc(F)ccc2[nH]1)N1CCN(Cc2ccc3c(c2)OCO3)CC1	-	-	-	-	-	-	.	.
Cn1c(N)c(C(=O)COC(=O)/C=C/c2cccc(Cl)c2)c(=O)n(C)c1=O	66	-	-	-	-	-	-	-
CC(=O)c1cccc(NC(=O)Nc2ccc3c(c2)CCC3)c1	-	-	-	-	-	-	.	.
O=[N+]([O-])c1ccc(/C=C/c2ccc3cccc(O)c3n2)cc1	67	-	-	-	-	-	-	-
O=Cc1cc([B-](F)(F)F)cs1	.	.	.	.	-	.	.	.
CC(=O)c1ccc(NCC(=O)N2CCN(S(=O)(=O)c3ccccc3)CC2)cc1	-	-	-	-	-	-	.	.
COc1cccc(CCNC(=O)CC2C(=O)NCCN2Cc2ccc(Cl)c(F)c2)c1 (stereo not given)	-	-	-	-	-	-	.	.
Cc1cccc(N2CCN(C(=O)CN3C(=O)NC(C)(C)C3=O)CC2)c1C	-	-	-	-	-	-	.	.
Nc1c(N)c2ccccc2oc1=O	-	-	-	-	.	-	.	.
CCOC(=O)/C=c1/s/c(=C/c2ccc3cc(OC)ccc3c2)c(=O)n1CC(=O)NCC1CCCO1 (stereo not given)	54	-	-	-	-	-	-	-
O=S(=O)(c1ccc2c(c1)CCN2)N1CCOCC1	102	-	-	-	-	-	-	-
SMILES	DNMT1 inh	LMPTP inh	SUMO1 PPI mod	STEP block	Casp6 inh	Scp1 inh	DNMT1 inh conf	DNMT1 interf
Cc1nc(NC(=O)CC(C)C)sc1-c1csc(Nc2ccc(Cl)cc2Cl)n1	-	-	-	-	-	-	.	.
Cc1ccc(Nc2nnc(SCc3nc4ccccc4c(=O)[nH]3)s2)cc1	66	-	-	-	-	-	-	-
CCN1CCc2nc(NC(=O)CC(c3ccccc3)c3ccccc3)sc2C1	-	-	-	-	.	-	.	.
CC(=O)c1oc2ccccc2c1NC(=O)COC(=O)c1ccc(-n2nc(C)cc2C)cc1	54	-	-	-	.	-	-	-
C[C@H]1CN([C@@H](C)CO)C(=O)c2cc(NS(=O)(=O)c3cn(C)cn3)ccc2O[C@@H]1CN(C)C(=O)Nc1ccc2c(c1)OCO2	.	.	.	.	-	.	.	.
Cc1ccc(/C=N/Nc2ccnc3cc(Cl)ccc23)c(C)c1	61.8	-	-	-	-	-	-	-
CCC(c1nc2ccccc2[nH]1)n1c(-c2cccnc2)nc2ccccc21 (stereo not given)	.	-	-	.	-	.	.	.
O=c1[nH]c(CSc2nc3ccccc3s2)nc2ccccc12	-	-	-	-	-	-	.	.
O=C(c1ccc2c(=O)n3c(nc2c1)CCC3)N1CCN(S(=O)(=O)c2cccc(F)c2)CC1	79	-	-	-	-	-	-	-
CC(C)C(CCNC(=O)CC(Cc1ccccc1)c1ccco1)c1ccco1 (stereo not given)	61	-	-	-	.	-	-	-
COC(=O)NC1CCC(CC2CCC(NC(=O)OC)CC2)CC1 (stereo not given)	-	-	-	-	.	-	.	.
COc1cccc(/C=N/NC(=O)c2cccc([N+](=O)[O-])c2)c1OS(=O)(=O)c1ccccc1	-	-	-	-	.	-	.	.
Cc1ccc(CSc2nnc(NC(=O)Cn3cnc4ccccc4c3=O)s2)cc1	-	-	-	-	-	-	.	.
CC(Oc1ccccc1)C(=O)Nc1ccc(S(=O)(=O)NCC2CCCO2)cc1 (stereo not given)	-	-	-	-	.	-	.	.
Cc1cc(C)c(C)c(S(=O)(=O)N2CCN(c3ncnc4ccccc34)CC2)c1C	75	-	-	-	-	-	-	-
O=c1[nH]c(Nc2ccccc2)cc2cc(Br)ccc12	92.0	-	-	-	98.9	-	-	-
CCOC(=O)c1c2ccc(OCC(=O)N/N=C/c3ccc(C)cc3)cc2n2ccccc12	72	-	-	-	.	-	-	-
Cc1ccc(S(=O)(=O)N2C[C@H]3[C@H]4C(=O)N(c5ccccc5)C(=O)[C@H]4C[C@H](OC(=O)NC4CC4)[C@@]3(O)C2)cc1	-	-	-	-	-	.	.	.

Compound activity from PubChem.
